# A selection: hits, their analogues and other compounds. The true share with any hit is near 1.3%.
# LANA DNA inh: blocks KSHV LANA C-terminal domain binding to DNA; 0.078% of 340,000 active; MBP-C-LANA/FAM-LBS DNA binding, fluorescence polarization; inhibition, % at 9 µM;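 active = highest replicate inhibition at or above 60% at 9 µM, even if other replicates fall short; inactive = all replicates below 60% inhibition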;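 also: 0% = neutral control wells and 100% = 4 µM acridine orange control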
# Keap1 Nrf2 FP: Keap1-Nrf2 (human) interaction inhibition. Keap1 Kelch-Nrf2 peptide fluorescence polarization, 1536-well. 0.15% of 340,000 active. Q14145. inhibition, % at 9.4 µM. AID 504523; in the data active = inhibition above about 12%;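 also: human Keap1 Kelch domain with fluorescein labeled Nrf2 9mer peptide probe; 0% = neutral control wells and 100% = peptide positive control; higher means more block of Keap1 binding to Nrf2 peptide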
# Target sequence (Q14145 whole entry, looked up, the tested form may be a part): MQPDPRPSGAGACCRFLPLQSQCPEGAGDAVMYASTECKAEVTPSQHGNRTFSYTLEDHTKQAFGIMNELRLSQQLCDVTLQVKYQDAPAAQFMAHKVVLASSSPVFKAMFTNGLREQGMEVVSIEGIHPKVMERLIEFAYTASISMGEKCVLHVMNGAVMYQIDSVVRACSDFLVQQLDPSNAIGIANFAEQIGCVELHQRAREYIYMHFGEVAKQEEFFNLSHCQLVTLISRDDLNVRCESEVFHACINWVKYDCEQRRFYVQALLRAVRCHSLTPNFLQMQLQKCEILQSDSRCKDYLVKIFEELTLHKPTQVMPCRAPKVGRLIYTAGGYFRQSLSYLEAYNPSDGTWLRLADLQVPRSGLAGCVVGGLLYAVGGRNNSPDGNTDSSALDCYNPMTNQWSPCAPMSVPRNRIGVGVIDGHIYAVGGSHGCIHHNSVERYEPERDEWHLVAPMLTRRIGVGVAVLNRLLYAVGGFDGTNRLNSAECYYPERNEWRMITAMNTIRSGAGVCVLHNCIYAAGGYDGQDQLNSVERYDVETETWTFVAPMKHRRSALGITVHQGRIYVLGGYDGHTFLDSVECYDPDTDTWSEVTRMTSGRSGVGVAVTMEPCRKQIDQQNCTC
# Cardiac RTF inh: cardiac RTF calcium desensitization; IANBD-labeled cardiac RTF, Ca2+ fluorescence; P19429+P45379; AID 493244; 0.12% of 340,000 active; inhibition, % at 7.15 µM;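 active = inhibition above the mean inhibition of all tested compounds plus 3 SD, cut at about 17% in these data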;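 also: assay run at fixed EC70 calcium of 1.6 mM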
# RTF Ca sens act: cardiac RTF calcium sensitization; 0.24% of 340,000 active; AID 493008; IANBD-labeled TnC RTF fluorescence at EC20 calcium; 0% EC20 calcium, 100% full calcium; activation, % at 7.2 µM; P19429+P45379;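 active = activation above the mean over all tested compounds plus 3 SD, cut at about 30% in these data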;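 also: rise in fluorescence read as greater calcium sensitivity of cardiac thin filaments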
# CAL PDZ FP-1: inhibitors of human CAL PDZ peptide binding. 0.92% of 300,000 active. AID 602252. inhibition, % at 24.9 µM. purified CAL PDZ, TMR-peptide fluorescence polarization, 1 h;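 active = mean inhibition of at least 30% with at least half of replicates also reaching 30%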;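 also: 0% = DMSO neutral control and 100% = excess unlabeled competitor peptide PRC23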
# CAL PDZ FP-2: blocks peptide binding to human CAL PDZ domain; purified CAL PDZ, TMR-peptide fluorescence polarization, 1 h; AID 504414; inhibition, % at 20 µM; 0.02% of 330,000 active; Q9HD26;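 active = highest replicate inhibition of at least 40%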;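 also: plate controls were DMSO neutral control wells for no effect and unlabeled competitor peptide control wells for full effect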
#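 Test system: purified CerCALP PDZ construct; Compound dosing: one concentration, 20 µM compound; Also added: TMR-labelled reporter peptide T*-PRC34 bound in PDZ groove; Read-out: inhibition from polarization loss; Controls: unlabelled peptide and DMSO controls; Signal: FP readout, S and P plane fluorescence; Incubation: 1 h at RT.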
# * hit, by the source's call; i = inactive; / = not tested or not shown; + = active, no number.
SMILES,LANA DNA inh,Keap1 Nrf2 FP,Cardiac RTF inh,RTF Ca sens act,CAL PDZ FP-1,CAL PDZ FP-2
C/C(=N\OC(=O)c1cccc(C(F)(F)F)c1)c1sc(-c2ccccc2)nc1C,0,-3,-6,0,52*,-1
COc1ccc(OC)c(/C=c2\sc3nc(-c4cccs4)nn3c2=O)c1,24,11,-2,50*,1,0
CCOC(=O)CN1C(=O)S/C(=C/c2ccc(N3CCCCC3)o2)C1=O,-14,-6,-48,70*,-2,-2
CC(NC(=O)c1ccc(Br)o1)c1ccc(-n2ccnc2)cc1 (centres undefined),1,0,-8,3,35*,-1
Cc1cc(C)cc(NC(=S)N2CCN(S(C)(=O)=O)CC2)c1,0,-1,10,-2,-2,-1
O=C(CCCc1nc(-c2ccc(Cl)cc2)no1)NC1CCCC1,0,2,0,-3,74*,-1
Cc1sc2nc(COC(=O)c3cccc(S(=O)(=O)N(C)c4ccccc4)c3)[nH]c(=O)c2c1C,-9,-33,-23,22,-5,-1
Cc1ccccc1NC(=O)Cn1nc(C)c2ccccc2c1=O,-1,-6,0,3,35*,0
CSC(=NS(=O)(=O)c1ccc(N)cc1)NS(=O)(=O)c1cccs1,68*,5,4,-1,4,0
O=C(CN1C(=O)c2ccccc2C1=O)NNC1=NS(=O)(=O)c2ccccc21,0,-1,6,6,30*,-1
COc1cccc2cc(-c3n[nH]c(=S)n3C)oc12,-1,4,-6,-3,-4,-2
Cn1cc(CN2CCCC(CO)(Cc3cccc(Cl)c3)C2)cn1 (centres undefined),0,1,0,-4,-5,-2
CCN(CC)S(=O)(=O)c1ccc(F)c(C(=O)OC2CC(C)OC2=O)c1 (centres undefined),0,3,5,-5,-2,-2
CCOc1ccccc1-c1c2cc(O)c(=O)cc-2oc2cc(O)c(O)cc12,158*,+,i,+,42*,126*
CCOP(=O)(NC(c1ccccc1)c1nc2ccccc2[nH]c1=O)OCC (centres undefined),-2,-2,-2,-2,2,-1
[N-]=[N+]=NC1CC(CO)OC1n1ccc(=O)[nH]c1=O (centres undefined),0,-1,-3,-6,-1,0
COCCNC(=O)/C(C#N)=C/c1c(N2CCN(c3ccccc3)CC2)nc2ccccn2c1=O,-2,-11,-2,-6,57*,2
O=C(NC1CCSc2ccccc21)c1c(F)cccc1Cl (centres undefined),-2,-4,4,5,0,-3
Cc1ccccc1NNC(=O)C(=O)NNc1ccccc1C,0,-3,-5,-5,33*,-1
CCCCn1c(N)c(N(CC)C(=O)c2ccccc2F)c(=O)[nH]c1=O,0,1,-22,-5,33*,0
CCN1CCN(c2nc3c(c(=O)[nH]c(=O)n3C)n2Cc2ccccc2)CC1,0,-1,-2,2,-3,0
CC(=O)CCN1C(=O)NC2(CCCc3ccccc32)C1=O (centres undefined),0,-3,-4,0,-4,1
Cc1cc(/C=C2\SC(=S)N(Cc3ccco3)C2=O)c(C)n1-c1cccnc1,7,-3,-86,89*,-7,0
CN(C)CCCn1c(=S)[nH]c2sc3c(c2c1=O)CCCC3,0,-19,6,-6,49*,-1
Cc1ccc(N2CC(C(=O)NC3=NCCS3)CC2=O)cc1C (centres undefined),0,-2,-2,0,-13,0
SMILES,LANA DNA inh,Keap1 Nrf2 FP,Cardiac RTF inh,RTF Ca sens act,CAL PDZ FP-1,CAL PDZ FP-2
O=C1CC(c2ccc(O)c(O)c2)Oc2c1ccc(O)c2O (centres undefined),97*,-2,-1,-6,10,0
Cc1cc(NC(=O)CCC(=O)N(c2ccccc2)C(C(=O)NC2CCCC2)c2ccccc2C)no1 (centres undefined),0,-1,-17,-5,-5,-4
CC(=O)c1cccc(CN2CCN(Cc3ccc(C)cc3)C(CCO)C2)c1 (centres undefined),0,0,-6,6,-4,0
O=C(Nc1ccc(Cl)cc1)N1CCc2ccccc2C1,1,0,9,5,43*,-1
CCN(CC)c1ccc2cc(C(N)=O)c(=N)oc2c1,-4,-209,/,/,6,0
O=S(=O)(c1ccc(Br)cc1)N1CCN=C1SCc1cccnc1,-1,0,-8,-2,45*,-1
Cn1cncc1C#Cc1c(C=O)n(C)c2ccccc12,0,4,-14,-4,-5,-2
O=S(=O)(CC(O)CS(=O)(=O)c1ccc(Cl)cc1)c1ccccc1 (centres undefined),0,-4,-3,-4,42*,0
CN(C/C=C/c1ccccc1)Cc1cccc2ccccc12,1,-1,-1,5,0,-1
O=C(NC1CCCCC1)c1cccc2c1C(=O)c1ccc(N3CCC(Cc4ccccc4)CC3)cc1S2(=O)=O,8,-5,-155,90*,-2,1
CC1CC2OC2CC1COC(=O)C1CC2OC2CC1C (centres undefined),0,-2,4,-3,/,0
O=C(CCCSc1nnnn1-c1cccc2ccccc12)c1ccc(F)cc1,2,1,-2,3,46*,/
CCOC(=O)C(NCc1ccco1)(NC(=O)c1ccccc1)C(F)(F)F (centres undefined),1,-2,-19,-2,43*,-1
O=[N+]([O-])c1ccc(N2N=C(c3ccccc3)CC2c2ccccc2O)cc1 (centres undefined),-1,-8,-53,47*,1,-2
Cn1c(NCc2cccc(Br)c2)nc2ccccc21,0,3,-36,-3,4,-1
CC(=O)Nc1cccc(NC(=O)CSc2nnc3ccccn23)c1,1,2,-13,1,5,0
CC(OC(=O)C1CCCC1)C(=O)Nc1ccc(S(N)(=O)=O)cc1 (centres undefined),-1,-3,4,-3,-8,0
CCN(CC)C1=CC2=CC(=C(C#N)C#N)CCC2CC1 (centres undefined),-3,-113,i,+,-4,-2
COc1ccc(Cl)cc1C(=O)NNC(=O)CNC(=O)c1ccc(C)s1,-1,-7,5,-3,54*,1
Cc1nc(Cc2ccccc2)sc1CC#N,0,0,-3,-3,4,-2

# High-throughput results from PubChem.
